Active and inactive are the calls of the source. The calls are words filed in the database; no cut-off is given here.
Key:
[1] = target: T1, Neuropeptide Y receptor type 1 (Homo sapiens, UniProt P25929); assay: Displacement of [3H]-UR-MK114 from Y1R in human SK-N-MC cells; assay type: cell-based
T1 sequence (P25929 whole entry): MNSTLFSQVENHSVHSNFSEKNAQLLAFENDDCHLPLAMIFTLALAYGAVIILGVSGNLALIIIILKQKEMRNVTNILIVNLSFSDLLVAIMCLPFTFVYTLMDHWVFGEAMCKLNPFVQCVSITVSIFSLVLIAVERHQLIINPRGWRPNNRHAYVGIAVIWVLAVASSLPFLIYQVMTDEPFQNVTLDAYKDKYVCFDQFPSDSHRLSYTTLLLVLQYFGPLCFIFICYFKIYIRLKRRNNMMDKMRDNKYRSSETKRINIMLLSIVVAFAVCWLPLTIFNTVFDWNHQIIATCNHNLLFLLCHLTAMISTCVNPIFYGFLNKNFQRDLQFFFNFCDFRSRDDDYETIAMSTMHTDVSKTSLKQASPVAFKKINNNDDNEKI

[2] = Chemical stability in aqueous buffer assessed as compound decomposition after 90 mins at pH 7 by HPCL; assay type: physicochemical; conditions: read-out: Activity
How it was run: (§1)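 Compound at 50 µM final (from 1 mM DMSO stock) in PBS pH 7.0, 20 °C; aliquots at 20 and 90 min diluted with acetonitrile/H2O/1% TFA, analysed by RP-HPLC (220 nm); release of parent argininamide quantified against a five-point calibration curve (0.3–25 µM).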

[3] = target: T2, Neuropeptide Y receptor type 1 (Homo sapiens) (UniProt P25929); assay: Antagonist activity at Y1R in human MCF-7 cells at 50 nM after 5 to 8 mins by fluorescence confocal microscopy; assay type: functional, cell-based; conditions: MCF7
T2 sequence (whole entry): T1 sequence (P25929 whole entry)
How it was run: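 MCF-7-Y1 cells (MCF-7 subclone with 2–3-fold higher Y1R expression) pretreated 48 or 72 h with 1 nM 17β-estradiol; live-cell confocal imaging of fluorescent ligand (50–80 nM) after 5–23 min at rt in Leibovitz L15; non-specific binding with excess BIBP 3226 (5 µM or 80–125-fold); autofluorescence control.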

[4] = target: T2, Neuropeptide Y receptor type 1 (Homo sapiens); assay: Antagonist activity at Y1R in human HEL cells assessed as inhibition of pNPY induced [Ca2+] mobilisation; assay type: functional, cell-based
[5] = Chemical stability of the compound in DMSO at below 0 degC; assay type: physicochemical
[6] = Chemical stability in aqueous buffer assessed as compound decomposition after 20 mins at pH 7 by HPCL; assay type: physicochemical; conditions: read-out: Activity; how it was run: as §1
[7] = target: T3, Neuropeptide Y receptor type 2 (Homo sapiens, UniProt P49146); assay: Displacement of Dy-635-pNPY from human Y2R expressed in CHO cells by flow cytometry; assay type: cell-based
T3 sequence (P49146 whole entry): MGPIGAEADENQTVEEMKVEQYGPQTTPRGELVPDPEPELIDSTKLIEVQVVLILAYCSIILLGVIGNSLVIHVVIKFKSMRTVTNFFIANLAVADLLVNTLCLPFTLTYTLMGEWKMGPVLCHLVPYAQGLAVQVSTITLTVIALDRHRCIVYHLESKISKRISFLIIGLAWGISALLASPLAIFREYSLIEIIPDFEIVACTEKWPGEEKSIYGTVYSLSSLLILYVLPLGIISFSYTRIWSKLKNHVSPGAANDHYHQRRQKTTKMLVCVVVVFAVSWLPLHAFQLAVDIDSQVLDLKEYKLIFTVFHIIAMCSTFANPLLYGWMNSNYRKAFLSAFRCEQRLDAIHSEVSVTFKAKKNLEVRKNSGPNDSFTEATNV
How it was run: (§2)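 Flow cytometric displacement of labelled peptides: Cy5-[K4]-hPP on CHO-Y4 cells; Dy-635-pNPY or Cy5-pNPY on CHO-Y2 and HEC-1B-Y5 cells. Test ligands only at 1 and 10 µM or at 0.3 and 1 µM; for the red-excitable ligand, its own fluorescence without peptide was subtracted.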

[8] = target: T4, Neuropeptide Y receptor type 5 (Homo sapiens, UniProt Q15761); assay: Displacement of Dy-635-pNPY from human Y5R expressed in HEC-1B cells by flow cytometry
T4 sequence (Q15761 whole entry): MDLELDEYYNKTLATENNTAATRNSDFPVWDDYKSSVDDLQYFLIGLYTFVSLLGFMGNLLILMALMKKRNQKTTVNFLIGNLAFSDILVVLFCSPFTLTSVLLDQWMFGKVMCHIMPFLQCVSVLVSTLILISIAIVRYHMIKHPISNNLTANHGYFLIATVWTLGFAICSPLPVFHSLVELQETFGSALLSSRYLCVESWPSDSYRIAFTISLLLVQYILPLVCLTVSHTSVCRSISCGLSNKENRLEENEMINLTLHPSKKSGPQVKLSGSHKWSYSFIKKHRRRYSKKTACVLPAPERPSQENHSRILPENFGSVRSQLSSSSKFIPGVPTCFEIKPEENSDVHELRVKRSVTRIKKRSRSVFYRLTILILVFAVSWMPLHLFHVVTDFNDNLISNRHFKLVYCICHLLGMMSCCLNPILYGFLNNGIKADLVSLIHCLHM

[9] = target: Neuropeptide Y receptor type 4 (Homo sapiens, UniProt P50391); assay: Displacement of Cy5-[K4]-hpp from human Y4R expressed in CHO cells by flow cytometry; assay type: cell-based; how it was run: as §2
[10] = target: T1, Neuropeptide Y receptor type 1; assay: Displacement of [3H]-UR-MK114 from Y1R in human SK-N-MC cells by radioligand competition binding

Neuropeptide Y receptor type 4, sequence (P50391 whole entry): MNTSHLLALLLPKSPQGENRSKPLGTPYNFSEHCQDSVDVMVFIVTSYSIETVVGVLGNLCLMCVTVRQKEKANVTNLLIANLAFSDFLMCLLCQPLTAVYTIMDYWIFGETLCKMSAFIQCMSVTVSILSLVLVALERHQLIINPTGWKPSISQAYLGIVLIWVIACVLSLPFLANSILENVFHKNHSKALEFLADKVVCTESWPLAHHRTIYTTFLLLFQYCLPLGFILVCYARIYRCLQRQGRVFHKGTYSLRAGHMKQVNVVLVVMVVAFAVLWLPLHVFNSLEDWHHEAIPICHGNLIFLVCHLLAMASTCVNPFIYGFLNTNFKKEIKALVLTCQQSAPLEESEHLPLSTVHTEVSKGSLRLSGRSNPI

Structure (SMILES) | Ki [1] [nM] | Kb [4] [nM] | Stability [5] [months] | further results
NCCCCCC(=O)NC(N)=NCCC[C@@H](NC(=O)C(c1ccccc1)c1ccccc1)C(=O)NCc1ccc(O)cc1 | 19 |  |  | 
Cc1cc(/C=C/c2cc3c4c(c2)CCCN4CCC3)cc(C)[n+]1CCCCCC(=O)/N=C(/N)NCCC[C@@H](NC(=O)C(c1ccccc1)c1ccccc1)C(=O)NCc1ccc(CNC(N)=O)cc1.O=C([O-])C(F)(F)F | 23 | 12 | 12 | degraded at 1.5 h [2]: < 0.5%; Activity [3]: Active; degraded at 20 min [6]: 0%
Cc1cc(/C=C/c2cc3c4c(c2)CCCN4CCC3)cc(C)[n+]1CCCCNC(=O)/N=C(/N)NCCC[C@@H](NC(=O)C(c1ccccc1)c1ccccc1)C(=O)NCc1ccc(O)cc1.O=C([O-])C(F)(F)F | 140 | 7.2 | 12 | 
Cc1cc(/C=C/c2cc3c4c(c2)CCCN4CCC3)cc(C)[n+]1CCN(CCNC(=O)CCCCCCC(=O)/N=C(\N)NCCC[C@@H](NC(=O)C(c1ccccc1)c1ccccc1)C(=O)NCc1ccc(O)cc1)CCNC(=O)CCCCCCC(=O)/N=C(\N)NCCC[C@@H](NC(=O)C(c1ccccc1)c1ccccc1)C(=O)NCc1ccc(O)cc1.O=C([O-])C(F)(F)F | 100 | 0.6 | 12 | 
Cc1cc(/C=C/c2cc3c4c(c2)CCCN4CCC3)cc(C)[n+]1CCOCCOCCOCCC(=O)/N=C(/N)NCCC[C@@H](NC(=O)C(c1ccccc1)c1ccccc1)C(=O)NCc1ccc(O)cc1.O=C([O-])C(F)(F)F | 97 | 4.1 | 12 | 
Cc1cc(/C=C/C=C/c2ccc(N(C)C)cc2)cc(C)[n+]1CCCCCC(=O)/N=C(/N)NCCC[C@@H](NC(=O)C(c1ccccc1)c1ccccc1)C(=O)NCc1ccc(O)cc1.O=C([O-])C(F)(F)F | 50 | 3.7 | 12 | 
Cc1cc(/C=C/C=C/c2ccc(N(C)C)cc2)cc(C)[n+]1CCOCCOCC(=O)/N=C(/N)NCCC[C@@H](NC(=O)C(c1ccccc1)c1ccccc1)C(=O)NCc1ccc(O)cc1.O=C([O-])C(F)(F)F | 24 | 11 | 12 | Activity [3]: Active
NCCCCCC(=O)/N=C(/N)NCCC[C@@H](NC(=O)C(c1ccccc1)c1ccccc1)C(=O)NCc1ccc(O)cc1 |  | 95 |  | 
Cc1cc(/C=C/C=C2\N(C)c3ccc4ccccc4c3C2(C)C)cc(C)[n+]1CCOCCOCCNC(=O)CCCC(=O)/N=C(/N)NCCC[C@@H](NC(=O)C(c1ccccc1)c1ccccc1)C(=O)NCc1ccc(O)cc1.O=C([O-])C(F)(F)F | 96 | 6.8 | 12 | 
Cc1cc(/C=C/c2cc3c4c(c2)CCCN4CCC3)cc(C)[n+]1CCN(CCNC(=O)CCCCC(=O)/N=C(\N)NCCC[C@@H](NC(=O)C(c1ccccc1)c1ccccc1)C(=O)NCc1ccc(O)cc1)CCNC(=O)CCCCC(=O)/N=C(\N)NCCC[C@@H](NC(=O)C(c1ccccc1)c1ccccc1)C(=O)NCc1ccc(O)cc1.O=C([O-])C(F)(F)F | 61 | 1.2 | 12 | degraded at 1.5 h [2]: < 0.5%; degraded at 20 min [6]: 0%
N=C(N)N(CCC[C@@H](NC(=O)C(c1ccccc1)c1ccccc1)C(=O)NCc1ccc(O)cc1)C(=O)NCCCCN | 38 | 510 |  | 
Cc1cc(/C=C/C=C/c2ccc(N(C)C)cc2)cc(C)[n+]1CCCCNC(=O)/N=C(/N)NCCC[C@@H](NC(=O)C(c1ccccc1)c1ccccc1)C(=O)NCc1ccc(O)cc1.O=C([O-])C(F)(F)F | 150 | 7.6 | 12 | 
Cc1cc(/C=C/C=C2\N(C)c3ccc4ccccc4c3C2(C)C)cc(C)[n+]1CCOCCOCCNC(=O)CCCCC(=O)/N=C(/N)NCCC[C@@H](NC(=O)C(c1ccccc1)c1ccccc1)C(=O)NCc1ccc(O)cc1.O=C([O-])C(F)(F)F | 130 | 8 | 12 | 
CN(C)c1ccc(/C=C/C=C/c2sc3ccccc3[n+]2CCCC(=O)ON2C(=O)CCC2=O)cc1.O=C([O-])C(F)(F)F |  |  | 12 | 
CN(C)c1ccc(/C=C/C=C/c2sc3ccccc3[n+]2CCCC(=O)NCCNC(=O)CCCC(=O)/N=C(/N)NCCC[C@@H](NC(=O)C(c2ccccc2)c2ccccc2)C(=O)NCc2ccc(O)cc2)cc1.O=C([O-])C(F)(F)F | 42 | 2.4 | 12 | 
Cc1cc(/C=C/c2cc3c4c(c2)CCCN4CCC3)cc(C)[n+]1CCCNC(=O)CCCC(=O)/N=C(/N)NCCC[C@@H](NC(=O)C(c1ccccc1)c1ccccc1)C(=O)NCc1ccc(O)cc1.O=C([O-])C(F)(F)F | 38 | 11 | 12 | 
Cc1cc(/C=C\C=C2\N(C)c3ccc4ccccc4c3C2(C)C)cc(C)[n+]1CCOCCOCCNC(=O)CCCCCCC(=O)/N=C(/N)NCCC[C@@H](NC(=O)C(c1ccccc1)c1ccccc1)C(=O)NCc1ccc(O)cc1.O=C([O-])C(F)(F)F | 130 | 7.8 | 12 | 
Cc1cc(/C=C/c2cc3c4c(c2)CCCN4CCC3)cc(C)[n+]1CCNC(=O)CCCC(=O)/N=C(/N)NCCC[C@@H](NC(=O)C(c1ccccc1)c1ccccc1)C(=O)NCc1ccc(O)cc1.O=C([O-])C(F)(F)F | 22 | 6 | 12 | degraded at 1.5 h [2]: 2.6%; IC50 [7]: > 10000 nM; Ki [7]: > 3000 nM; Activity [3]: Active; IC50 [8]: > 10000 nM; Ki [8]: > 5000 nM; IC50 [9]: > 10000 nM; Ki [9]: > 3000 nM; degraded at 20 min [6]: 1%; Ki [10]: 22 nM
NCCCCNC(=O)/N=C(/N)NCCC[C@@H](NC(=O)C(c1ccccc1)c1ccccc1)C(=O)NCc1ccc(O)cc1 | 4.3 | 16 |  | 
CN(C)c1ccc(/C=C/C=C/c2sc3ccccc3[n+]2CCCC(=O)O)cc1.O=C([O-])C(F)(F)F |  |  | 12 | 
Cc1cc(/C=C/c2cc3c4c(c2)CCCN4CCC3)cc(C)[n+]1CCCCCC(=O)/N=C(/N)NCCC[C@@H](NC(=O)C(c1ccccc1)c1ccccc1)C(=O)NCc1ccc(O)cc1.O=C([O-])C(F)(F)F | 29 |  | 12 | 

Source: ChEMBL document CHEMBL1773009, “Red-fluorescent argininamide-type NPY Y1 receptor antagonists as pharmacological tools” (Bioorg Med Chem, 2011)
